Screening data deposited in PubChem BioAssay by several laboratories.
Sampled rows, rich in hits. Any-hit rate of the full collection: about 3.7%.
ROMK primary: ROMK potassium channel modulators, primary screen, cell-based, thallium flux, MLSMR library; Tet-inducible ROMK, thallium flux fluorescence; actives lie on both sides; 2% of 130,000 active; ATP-sensitive inward rectifier potassium channel 1 (Homo sapiens), P48048; AID 1918, 2009; B-score at 10 µM;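 active = signal ratio slope over the read window, or its plate-corrected B-score, at least 3 SD from the plate mean, either direction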;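 also: B-score of the F/F0 ratio slope over 7 to 12 s after thallium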
MT stabilize HCS: microtubule stabilizers in HeLa cells, primary screen, imaging, high-content imaging. 0.83% of 200,000 active. % tubulin-high responders, % at 10 µM. HeLa tubulin immunostaining HCS, 24 h; share of cells brighter than vehicle mean+2SD;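 active = plate Z-score above 3 for both tubulin-high and condensed-nucleus cell shares, with cell loss under 80%, at 10 µM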;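 also: anti alpha tubulin signal scored within the nucleus-defined area of each cell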
Cl transport mod: KCC2 cotransporter modulators, thallium flux, primary screen, cell-based, HEK293 KCC2, FluoZin-2 fluorescence, MLSMR. Solute carrier family 12 member 5 (Homo sapiens), Q9H2X9. KCC2 cells, thallium flux FluoZin-2 fluorescence. B-score of Tl+ flux slope (higher = more flux/activation; lower = inhibition) at 10 µM. 2.2% of 190,000 active. AID 1456, 2008;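 active = thallium flux slope and its plate-corrected score both differing from the plate sample mean at a set confidence after two filtering rounds, in either direction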;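 also: slope of fluorescence scaled to starting intensity during 10 to 20 s after thallium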
Redox H2O2 prof: compounds producing H2O2 with reducing agent – biochemical, NIH compound library profiling, artefact control for MLSCN library redox annotation, primary screen; 0.03% of 200,000 active; activation, % at 10 µM; DTT-dependent redox cycling H2O2, phenol red/HRP absorbance; 100% = 100 µM peroxide control, 0% = buffer; AID 878, 2007;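 active = activation of at least 50% relative to the plate's high and low controls in the primary single-dose screen; inactive = activation below 50%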;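 also: compound incubated with DTT at 0.8 mM final as the reducing agent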
b-catenin transl: modulators of beta-catenin nuclear translocation, primary screen, imaging, HeLa cells, immunofluorescence, high-content | nuclear translocation activity, % at 5 µM | 0.3% of 190,000 active;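 active = nuclear translocation activity above 50% at 5 µM, with a well cell count of 50 or more; inconclusive = wells under 50 cells across six images, flagged as toxic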;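 also: per-cell ratio of nuclear to cytoplasmic median beta-catenin stain intensity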
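Test system: human HeLa cell line; Doses: 5 µM primary, 0.02–20 µM confirmation; Incubation: 24 h compound exposure, 37°C; Detection: beta-catenin immunofluorescence imaging with DAPI; Read-out: beta-catenin nuclear/cytoplasmic ratio, % activation.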
KCC2 secondary: KCC2 modulators in sodium-free buffer, confirmation, cell-based, HEK293 KCC2, thallium flux, secondary assay; shares compounds with Cl transport mod; 15% of 3,700 active; FluoZin2 fluorescence; hits give high values; normalised thallium flux (F/F0 slope) at 10 µM; AID 1713, 2009;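 active = thallium flux slope above the same plate's solvent-only control mean plus 3 SD; inconclusive = the two replicate wells disagree; inactive = no significant difference from solvent-only control wells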
KCC2 bumet counter: thallium flux persisting under bumetanide in KCC2 cells, confirmation, counter-screen for KCC2 modulator project, cell-based, HEK293 KCC2, FluoZin2, secondary assay 3; shares compounds with Cl transport mod; HEK293-KCC2 + bumetanide/ouabain; hits give high values; normalized thallium flux at 10 µM; 49% of 3,700 active; AID 1714, 2009;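 active = thallium entry rate above the same plate's blocked-transporter control wells by more than 3 SD; inconclusive = the two repeat wells disagree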;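 also: raw slope of fluorescence over initial fluorescence between 10 and 20 s after thallium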
KCC2 secondary2: KCC2 modulators without ouabain present, confirmation, cell-based, HEK293 KCC2, thallium flux, FluoZin2, secondary assay 2; shares compounds with Cl transport mod; thallium flux FluoZin2 fluorescence; actives lie on both sides; F/F0 rise rate, 10–20 s post-thallium; normalized thallium flux at 10 µM; 23% of 3,700 active; AID 1715, 2009;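 active = thallium flux slope more than 3 SD above or below the plate's solvent-only control mean, mostly below; inconclusive = the two repeat wells disagreed; inactive = no significant shift from solvent-only controls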
HEK293 Tl flux: thallium flux modulation in parental HEK cells, confirmation, counter-screen for KCC2 modulator project, cell-based, counterscreen 1; shares compounds with Cl transport mod; HEK293 parental cells, thallium flux FluoZin2, ouabain; baseline-ratio fluorescence slope, 10–20 s after thallium; thallium flux rate (normalised fluorescence) at 10 µM; 46% of 3,700 active; AID 1716, 2009;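 active = thallium flux rate significantly above the same plate's solvent-only control wells, beyond their mean plus 3 SD; inconclusive = the two replicate wells gave conflicting results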
KCC2 retest ouab: KCC2 inhibitors and activators, ouabain retest, confirmation, HEK-KCC2 cells; shares compounds with Cl transport mod; HEK293-KCC2, thallium flux FluoZin2 fluorescence; bidirectional: low = inhibitor, high = activator; raw Tl+ flux slope (below DMSO = inhibition, above = activation) at 10 µM; 48% of 3,700 active; AID 1717, 2009;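 active = thallium flux slope beyond 3 SD from same-plate DMSO control mean in most replicates, usually higher, sometimes lower; inconclusive = repeat tests gave conflicting results; inactive = no significant difference from controls in most replicates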;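 also: slope of initial-normalized fluorescence between seconds 10 and 20 after thallium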
HEK counter2: native HEK Tl+ uptake effects, second counter-screen – HEK cells, counterscreen 2, counter-screen for KCC2 modulator project, confirmation. shares compounds with Cl transport mod. HEK293 parental, thallium flux FluoZin-2 fluorescence slope. thallium flux slope at 10 µM. 33% of 3,700 active;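 active = thallium flux slope above the same plate's solvent-control mean plus 3 SD in both duplicate wells; inconclusive = duplicate wells that disagreed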;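 also: run without ouabain in cells lacking the KCC2 cotransporter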
Hits are given with their value; – = inactive; ? = inconclusive; · = no result given.

SMILES	ROMK primary	MT stabilize HCS	Cl transport mod	Redox H2O2 prof	b-catenin transl	KCC2 secondary	KCC2 bumet counter	KCC2 secondary2	HEK293 Tl flux	KCC2 retest ouab	HEK counter2
CN(C)C(=O)C(NC(=O)c1ccccc1)=C(Cl)Cl	–	–	–	–	–	·	·	·	·	·	·
COc1ccccc1C(=O)Nc1c2c(nn1-c1cccc(C)c1C)CS(=O)C2 (configuration not stated)	·	–	6.7	–	·	–	–	–	?	–	–
COP(=O)(CC(=O)c1ccccc1)CC(=O)c1ccccc1	–	–	–	–	–	·	·	·	·	·	·
CCCN1C(=O)/C(=C/c2ccc3c(c2)OCO3)NC1=S	–	–	45	–	–	0.026	0.071	–	0.092	0.06	0.022
O=S(=O)([O-])CCC[n+]1c(/C=C\Nc2ccccc2)oc2ccc(-c3ccccc3)cc21	–	–	–	–	–	·	·	·	·	·	·
O=C(COC(=O)CCCSc1nc2ccccc2[nH]1)NC(=O)NC1CCCC1	·	–	–	–	–	–	–	–	?	–	–
CCOCCOC(=O)C1=C(C)NC2=C(C(=O)CC(c3cccs3)C2)C1c1ccsc1 (configuration not stated)	·	–	–	–	–	·	·	·	·	·	·
Cc1ccc(C(=O)NC(=S)NNS(=O)(=O)c2ccc(C)cc2)cc1	–	–	6.2	–	–	0.017	0.023	–	0.0092	–	0.012
Cc1ccc(C)c(NC(=S)NNC(=O)c2csc(C)c2C)c1	·	–	11	–	–	0.016	0.041	–	0.04	0.042	0.015
COc1ccccc1-c1cc(C(F)(F)F)nc(S(=O)(=O)CCCC(=O)O)n1	–	–	·	–	·	·	·	·	·	·	·
COc1cccc2cc(-c3cn4ccc(C)cc4n3)c(=O)oc12	–	–	–	–	·	·	·	·	·	·	·
Cc1nc2ccccc2c2c1C(=O)N(C1CCCCCCC1)C2=O	·	–	-4.8	–	–	–	?	–	–	–	–
O=c1cc(-c2ccccc2)[nH]n1-c1nc2ccccc2s1	·	–	14	–	–	–	0.037	?	0.025	0.04	0.017
C=CCn1c(=S)[nH]c2sccc2c1=O	–	–	7.77	–	–	–	0.0147	–	0.0166	?	0.0192
O=C(CCc1nnc(-c2ccc3c(c2)OCO3)o1)N1CCC(c2ccc(F)cc2)C1 (configuration not stated)	–	–	-4.8	–	–	–	–	0.022	0.0062	0.014	?
FC(F)(F)c1cc(-c2ccccn2)nc2cc(-c3ccccc3)nn12	·	·	–	·	–	·	·	·	·	·	·
